{"data": "Measured values of several laboratories"}
{"Structure (SMILES)": "CCCc1c(C2CCCCN2CCN2CCOCC2)[nH]c2cc(OC(F)(F)F)ccc12 (centres unmarked)", "system": "male mouse, plasma", "setting": "oral, 30 mg/kg", "half-life [h]": 11}
{"Structure (SMILES)": "CNC(=O)[C@H](Cc1c[nH]cn1)NC(=O)CN(CCCc1ccccc1)CC(=O)O", "system": "male C57BL/6 mouse, plasma", "setting": "intraperitoneal, 30 mg/kg", "half-life [h]": 0.15}
{"Structure (SMILES)": "Cc1nc(-c2cnc(NC(C)C)n(C)c2=O)ccc1Oc1ccnc(-c2cnn(C)c2)c1", "system": "female mouse, plasma", "setting": "oral, 15 mg/kg, single dose", "half-life [h]": 6.85}
{"Structure (SMILES)": "CC=Cc1ccc(O)c(OC)c1", "system": "mouse, lung", "setting": "intranasal, 100 mg/kg", "half-life [h]": 0.521}
{"Structure (SMILES)": "COc1ccc(C(O)COc2ccc(-c3csc(-c4ccc(OCC(O)c5ccc(OC)c(OC)c5)cc4)n3)cc2)cc1OC (centres unmarked)", "system": "C57BL/6 mouse, plasma", "setting": "oral, 30 mg/kg", "half-life [h]": 4.3}
{"Structure (SMILES)": "Oc1nc2nonc2cc1Nc1ccc(OC(F)(F)F)cc1C(F)(F)F", "system": "male C57BL/6 mouse, plasma", "setting": "oral, 10 mg/kg", "half-life [h]": "> 15"}
{"Structure (SMILES)": "CNC(=O)c1cc(Oc2ccc(NC(=O)Nc3ccc(Cl)c(C(F)(F)F)c3)c(F)c2)ccn1", "system": "male mouse, plasma", "setting": "oral, 10 mg/kg, single dose", "half-life [h]": 14.9}
{"Structure (SMILES)": "CNCCN(C)c1cc(C#N)cc(CCc2cc(C)cc(N)n2)c1", "system": "male BALB/c mouse, plasma", "setting": "intravenous, 2 mg/kg", "half-life [h]": 1.1}
{"Structure (SMILES)": "Cc1noc(-c2ccc(CSCCC(=O)O)cc2)c1NC(=O)O[C@H](C)c1ccccc1Cl", "system": "mouse, plasma", "setting": "intravenous, 5 mg/kg", "half-life [h]": 0.49}
{"Structure (SMILES)": "CNC(=O)c1cc(OC)cc2c(N3CCc4c(cc(Cn5ccnc5)cc4-c4cn(C)nc4C(F)(F)F)C3=O)ccnc12", "system": "male CD-1 mouse, plasma", "setting": "intravenous, 3 mg/kg", "half-life [h]": 1.1}
{"Structure (SMILES)": "OC[C@H]1O[C@@H](c2ccc(Cl)c(Cc3ccc(O[C@H]4CCOC4)cc3)c2)[C@H](O)[C@@H](O)[C@@H]1O", "system": "CD-1 mouse, plasma", "setting": "intravenous, 5 mg/kg", "half-life [h]": 0.16}
{"Structure (SMILES)": "CN1CCC[C@H](CN2c3ccccc3Sc3ccccc32)C1.O=C(O)CCC(=O)O", "system": "mouse, plasma", "setting": "oral, 64 mg/kg, single dose", "half-life [h]": 3.36}
{"Structure (SMILES)": "COc1cc2c(Nc3ccc(Cl)c(Cl)c3F)ncnc2cc1OC[C@@H]1C[C@@H]2CN(C)C[C@@H]2C1", "system": "FVB mouse, brain", "setting": "oral, 70 mg/kg, single dose", "half-life [h]": 13.3}
{"Structure (SMILES)": "COc1nc(-c2cc(C)c(N[C@@H](C)c3c(F)cc(F)cc3F)nn2)ccc1-n1cnc(C)c1", "system": "male CD-1 mouse, plasma", "setting": "intravenous, 1 mg/kg, single dose", "half-life [h]": 3.1}
{"Structure (SMILES)": "CC1(C)CC[C@]2(C(=O)O)CC[C@]3(C)C(=CC[C@@H]4[C@@]5(C)C[C@@H](O)[C@H](OC(=O)/C=C/c6ccc(O)cc6)C(C)(C)[C@@H]5CC[C@]43C)[C@@H]2C1 (relative stereo)", "system": "mouse, plasma", "setting": "intraperitoneal, 85 µmol/kg, single dose", "half-life [h]": 34.3}
{"Structure (SMILES)": "C=C(C[C@H](N)C(=O)O)C(=O)NCc1ccc(F)cc1", "system": "male CD-1 mouse, plasma", "setting": "intravenous, 2.5 mg/kg", "half-life [h]": 0.8}
{"Structure (SMILES)": "Cc1cc(NC(=O)c2cccc3cc(-c4cccc5[nH]nc(N)c45)ccc23)ccc1F", "system": "male CD-1 mouse, plasma", "setting": "oral, 10 mg/kg", "half-life [h]": 2.15}
{"Structure (SMILES)": "COc1ccc2nccc(N3CCc4c(cc(Cn5ccnc5)cc4-c4cn(C)nc4C(F)(F)F)C3=O)c2c1", "system": "male CD-1 mouse, plasma", "setting": "oral, 50 mg/kg", "half-life [h]": 0.8}
{"Structure (SMILES)": "Cc1cc(C)cc(NC(=O)c2cnn(-c3ccc(C(C)C)cc3)c2C2CCNCC2)c1", "system": "SCID mouse, plasma", "setting": "oral, 50 mg/kg, single dose", "half-life [h]": "~2"}
{"Structure (SMILES)": "COc1ccc2c3c1O[C@H]1C[C@@H](OC(=O)c4ccccc4)C=C[C@@]31CCN(C)C2", "system": "mouse, blood", "setting": "intravenous, 3 mg/kg", "half-life [h]": 0.48}
{"Structure (SMILES)": "CCOc1ccc(Cc2cc([C@@H]3O[C@H](CO)[C@@H](O)[C@H](O)[C@H]3O)ccc2Cl)cc1", "system": "male C57BL/6 mouse, plasma", "setting": "intravenous, 1 mg/kg", "half-life [h]": 3.4}
{"Structure (SMILES)": "COc1nc(-c2cc(C)c(N[C@@H](C)c3cc(F)cc(F)c3)nn2)ccc1-n1cnc(C)c1", "system": "male CD-1 mouse, plasma", "setting": "oral, 5 mg/kg, single dose", "half-life [h]": 7.1}
{"Structure (SMILES)": "Cn1cnc2c(F)c(Nc3ccc(Br)cc3Cl)c(C(=O)NOCCO)cc21", "system": "nude mouse, liver", "setting": "oral, 5 mg/kg, single dose, tumour-bearing", "half-life [h]": 3.5}
{"Structure (SMILES)": "CC(C)(C)c1ccc(O)c(CN(Cc2cc(C(C)(C)C)ccc2O)C2CCC(NC(N)=O)CC2)c1 (centres unmarked)", "system": "male C57BL/6 mouse, brain", "setting": "oral, 10 mg/kg, single dose", "half-life [h]": 7.36}
{"Structure (SMILES)": "O=C(Nc1nc(-c2ccc(O)c(O)c2)c(-c2ccccc2)s1)c1ccc(O)c(O)c1", "system": "female nude mouse, plasma", "setting": "oral, 800 mg/kg", "half-life [h]": 10}
{"Structure (SMILES)": "COc1ccc(C[C@@H](C(=O)NO)n2cc(CNS(=O)(=O)c3ccc(-c4ccccc4)s3)nn2)cc1", "system": "female CD-1 mouse, plasma", "setting": "intraperitoneal, 50 mg/kg", "half-life [h]": 0.5}
{"Structure (SMILES)": "NC[C@@H]1O[C@H](O[C@H]2[C@@H](O)[C@H](O[C@@H]3[C@@H](O)[C@H](N)C[C@H](N)[C@H]3O[C@H]3O[C@H](CO)[C@@H](O)[C@H](O)[C@H]3N)O[C@@H]2CO)[C@H](N)[C@@H](O)[C@@H]1O", "system": "male BALB/c mouse, plasma", "setting": "intravenous, 15 mg/kg", "half-life [h]": 2.6}
{"Structure (SMILES)": "Cc1noc([C@H](Cc2c[nH]cn2)NC(=O)CN(CCCc2ccccc2)CC(=O)O)n1", "system": "male C57BL/6 mouse, plasma", "setting": "intraperitoneal, 30 mg/kg", "half-life [h]": 0.233}
{"Structure (SMILES)": "CCc1cc(OC)c2nccc(N3CCc4c(cc(Cn5ccnc5)cc4-c4cn(C)nc4C(F)(F)F)C3=O)c2c1", "system": "male CD-1 mouse, plasma", "setting": "oral, 150 mg/kg", "half-life [h]": 1.6}
{"Structure (SMILES)": "CCNc1nc2c(c(N3CC(=O)Nc4cc(OC)ccc43)n1)CCC2", "system": "female C57BL/6 mouse, plasma", "setting": "intravenous, 4 mg/kg, single dose", "half-life [h]": 0.51}
{"Structure (SMILES)": "CC[C@H](C)[C@@H]1NC(=O)[C@@](C)(NC(=O)[C@H](CCCNC(=N)N)NC(=O)[C@H](CC(C)C)NC(=O)[C@@H](NC(=O)[C@H](CCC(N)=O)NC(=O)[C@H](CC(C)C)NC(C)=O)[C@@H](C)O)CCCC=CCCC[C@@](C)(C(=O)N[C@@H](CC(C)C)C(=O)N[C@@H](Cc2ccc3ccccc3c2)C(N)=O)NC(=O)[C@H](CCCNC(=N)N)NC(=O)[C@H](CCC(N)=O)NC1=O", "system": "male BALB/c mouse, plasma", "setting": "intravenous, 10 mg/kg", "half-life [h]": 2.17}
{"Structure (SMILES)": "COc1cc(OC)c2nccc(N3CCc4c(cc(Cn5ccnc5)cc4-c4cn(C)nc4C(F)(F)F)C3=O)c2c1", "system": "male CD-1 mouse, plasma", "setting": "intravenous, 3 mg/kg", "half-life [h]": 0.5}
{"Structure (SMILES)": "COc1ccc(NC(=O)N2CCCCN3[C@H](COCCC(=O)O)[C@H](c4ccc(C#Cc5ccccc5)cc4)[C@@H]3C2)cc1", "system": "mouse, plasma", "setting": "intravenous", "half-life [h]": 2}
{"Structure (SMILES)": "COC(=O)C1=C(C)OC(C)=C(C(C)=O)C1c1ccc(Cl)c(C(F)(F)F)c1 (centres unmarked)", "system": "C57BL/6 mouse, plasma", "setting": "intravenous, 10 mg/kg", "half-life [h]": 0.25}
{"Structure (SMILES)": "Cc1nc(NC2Cc3cc(F)c(F)cc3C2)c2c(C)noc2n1", "system": "male Swiss mouse, plasma", "setting": "oral, 20 mg/kg", "half-life [h]": 0.9}
{"Structure (SMILES)": "CNC(=O)c1ccccc1Nc1cc(Nc2cc(C)c(C3CCN(CCCCCCNC(=O)COc4cccc5c4C(=O)N(C4CCC(=O)NC4=O)C5=O)CC3)cc2OC(C)C)ncc1C(F)(F)F (centres unmarked)", "system": "male Swiss mouse, plasma", "setting": "intraperitoneal, 10 mg/kg", "half-life [h]": 6.1}
{"Structure (SMILES)": "Cc1ccc2cncc(N3CCc4c(cc(Cn5ccnc5)cc4-c4cn(C)nc4C(F)(F)F)C3=O)c2c1", "system": "male CD-1 mouse, plasma", "setting": "oral, 50 mg/kg", "half-life [h]": 2}
{"Structure (SMILES)": "Cc1cc(Nc2ccc(S(F)(F)(F)(F)F)cc2)n2ccnc2n1", "system": "male Swiss mouse, plasma", "setting": "oral, 100 mg/kg, single dose", "half-life [h]": 5.8}
{"Structure (SMILES)": "CCc1ccc(Cc2cc([C@@H]3O[C@H](CO)[C@@H](O)[C@H](O)[C@H]3O)cc3c2CCC3)cc1", "system": "male C57BL/6 mouse, plasma", "setting": "oral, 3 mg/kg", "half-life [h]": 3.1}
{"Structure (SMILES)": "O=C(Nc1ccc(C(F)(F)F)cc1F)N1CCC(Cc2cccc(Oc3ccc(C(F)(F)F)cn3)c2)CC1", "system": "male Swiss mouse, blood", "setting": "oral, 1 mg/kg", "half-life [h]": 6}
{"Structure (SMILES)": "CC(C)Oc1c(NC(=O)c2ccc(NC(=O)[C@H](CC(N)=O)NC(=O)c3ccc(NC(=O)c4ccc(C#N)cc4)cc3)cc2)ccc(C(=O)Nc2ccc(C(=O)O)cc2)c1O", "system": "male CD-1 mouse, plasma", "setting": "intravenous, 5 mg/kg, single dose", "half-life [h]": 0.98}
{"Structure (SMILES)": "CCc1cc(C(=O)NC)c2nccc(N3CCc4c(cc(Cn5ccnc5)cc4-c4cn(C)nc4C(F)(F)F)C3=O)c2c1", "system": "male CD-1 mouse, plasma", "setting": "oral, 50 mg/kg", "half-life [h]": 1.5}
{"Structure (SMILES)": "NCC1CCN(c2nc(-c3ccncc3)nc3sc4c(c23)CCCC4)CC1", "system": "female CD-1 mouse, plasma", "setting": "oral, 20 mg/kg", "half-life [h]": 7.8}
{"Structure (SMILES)": "COc1ccc(NC(=O)N2CCCCN3[C@H](CN(C)S(C)(=O)=O)[C@H](c4ccc(C#Cc5ccccc5)cc4)[C@@H]3C2)cc1", "system": "mouse, plasma", "setting": "intravenous", "half-life [h]": 5}
